Measurements from publication PMC8551014 (Nature chemical biology, 2021).
“Also recorded” adds a separate entry of the source.

Assays:
[1] = target: dpIRE1α* (dephosphorylated IRE1α*) (Homo sapiens, UniProt O75460); test: In vitro determination of dpIRE1α*–inhibitor complex Kdimer; assay type: biochemical; conditions: relative to apo-dpIRE1α*
Method in brief: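 IRE1α* dephosphorylated overnight at 4 °C with λ-PPase (5:1 molar) in HEPES pH 7.5/NaCl/1 mM MnCl2/DTT/Brij 35; checked by phospho-protein blot. Then titrated two-fold from 2 or 4 μM in Tris pH 7.5 assay buffer; 30 min RT with 50 μM test compound. Alexa647-quencher XBP1 mini-substrate (6 μM final). Fluorescence ex 650/em 665 nm. n=3, mean ± SEM.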

[2] = tested on: mouse splenocytes (C57BL/6); test: ELISA for secreted IgM from LPS-treated splenocytes; assay type: cell-based; conditions: 1 μg/mL LPS for three days, 20 μM-1.25 μM
Method in brief: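 C57BL/6 splenocytes, red cells lysed, CellTrace Violet-loaded, plated at 2.5 × 10^5 cells/well in complete RPMI; ±1 μg/ml LPS; test compound in two-fold dilutions (20–1.25 μM) from DMSO at 1:2000 final; 3 days, 37 °C, 5% CO2. Supernatant IgM by ELISA: 1 μg/ml goat anti-IgM capture, anti-IgM-HRP (1:3000), TMB, 1 N H2SO4 stop, A450. n=3, mean ± SEM; one-tailed t-test.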

XBP1 mRNA splicing = XBP1 mRNA splicing in ER-stressed INS-1 cells; assay type: cell-based, rat; conditions: INS-1 cells treated with brefeldin A or thapsigargin and KIRA8
Method in brief: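 Parental INS-1 cells on poly-D-lysine, grown 48 h. Test compound or DMSO given 1 h before brefeldin A, thapsigargin or DTT. In the sequential format: 10 μM first compound for 30 min, then second compound (0.5 or 1 μM) for 30 min, then 2 mM DTT. Intron-spanning XBP1 RT-PCR, PstI digest, EtBr gel, % spliced. n=3, mean ± SEM; two-tailed t-test versus DTT.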

[3] = tested on: mouse splenocytes (C57BL/6); test: Plasma cell differentiation of LPS-treated mouse splenocytes, flow cytometry; assay type: cell-based
Method in brief: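 Splenocytes cultured 3 days ±1 μg/mL LPS with test compound (20–1.25 μM, two-fold, DMSO 1:2000). Cells stained with LIVE/DEAD near-IR (1:1000, 20 min, ice), then anti-CD19/CD45R/CD138 (15 min, ice), then permeabilized for intracellular XBP1s. Plasmablasts gated as CD19+ B220-low CD138-high; division from vital-dye dilution. n=3, mean ± SEM; one-tailed t-test.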

IRE1α* = IRE1α* (Homo sapiens, UniProt O75460); test: In vitro determination of IRE1α*–inhibitor complex Kdimer; assay type: biochemical; conditions: inhibitor-bound IRE1α*
[4] = 1 μg/mL LPS for three days, 20 μM-1.25 μM

dpIRE1α* (dephosphorylated IRE1α*), sequence (O75460 547-977): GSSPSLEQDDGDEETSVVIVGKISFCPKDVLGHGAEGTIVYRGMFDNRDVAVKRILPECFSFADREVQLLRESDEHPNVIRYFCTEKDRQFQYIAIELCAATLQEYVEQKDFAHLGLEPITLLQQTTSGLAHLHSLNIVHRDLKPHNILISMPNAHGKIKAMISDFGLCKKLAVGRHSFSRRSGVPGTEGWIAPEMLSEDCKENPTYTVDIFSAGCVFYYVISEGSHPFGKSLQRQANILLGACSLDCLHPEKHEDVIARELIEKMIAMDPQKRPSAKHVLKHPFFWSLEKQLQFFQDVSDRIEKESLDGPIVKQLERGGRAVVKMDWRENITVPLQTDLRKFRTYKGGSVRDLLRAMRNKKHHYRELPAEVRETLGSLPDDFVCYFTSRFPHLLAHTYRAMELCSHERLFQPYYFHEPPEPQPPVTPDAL
IRE1α*, sequence (O75460 547-977): as above

| lowering of Kdimer of dpIRE1α* when complexed to ligand [1] | SMILES | IgM secretion [2] | XBP1 mRNA splicing (XBP1 mRNA splicing) | XBP1s expression in B cells [3, 4] | plasma cell differentiation, CD138+ [3, 4] | toxicity to splenocytes ([3]; 10 μM and 20 μM KIRA8, LPS, three days) | formation of RNase active dimers / dimerization affinity of IRE1α* (IRE1α*) |
| --- | --- | --- | --- | --- | --- | --- | --- |
| ~ 80 times | O=C(Nc1c[nH]nc1-c1nc2ccc(CN3CCOCC3)cc2[nH]1)NC1CC1 [AT9283] |  |  |  |  |  |  |
| ~ 80 times | NC(=O)Nc1cc(-c2cccc(F)c2)sc1C(=O)N[C@H]1CCCNC1 [AZD7762] |  |  |  |  |  |  |
|  | Cc1ccc2c(NS(=O)(=O)c3ccccc3Cl)cccc2c1Oc1ncccc1-c1ccnc(N[C@H]2CCCNC2)n1 [KIRA8] | reductions | completely suppresses; also recorded: almost completely suppressed | reductions | reductions | cellular toxicity | unable to form RNase active dimers at any concentration tested |
